# Laboratory results as given in paper PMC3594046 (Bioorganic & medicinal chemistry letters, 2013).
# Experiments:
# [1] = biological target: T1, TRβ-LBD / SRC2-2 peptide interaction (Homo sapiens, UniProt P10828); assay: Fluorescence polarization; type: binding
# T1 sequence (P10828 217-461 limits assumed): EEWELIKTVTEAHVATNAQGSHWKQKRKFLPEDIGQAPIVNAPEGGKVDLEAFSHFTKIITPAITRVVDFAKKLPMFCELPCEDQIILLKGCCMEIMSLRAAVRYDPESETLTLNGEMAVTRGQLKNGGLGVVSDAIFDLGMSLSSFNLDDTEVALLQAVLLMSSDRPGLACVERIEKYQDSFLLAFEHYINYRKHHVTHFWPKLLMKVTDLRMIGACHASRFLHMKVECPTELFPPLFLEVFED
# In short: (§1)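 Fluorescence polarization competition assays: TRβ-LBD with Texas Red-labelled SRC2-2 peptide, and VDR with SRC2-3 peptide. Test compounds were 3-fold serially diluted in DMSO from a 10,000 μM top concentration and pin-transferred into the assay solutions. Each run was in triplicate and repeated twice, giving 6 replicates. EC50 is reported as the mean with standard deviation.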
# TRα / SRC2-2 interaction = biological target: T2, TRα / SRC2-2 interaction (Homo sapiens, UniProt P10827); assay: FP competition assay, TRα-coactivator; type: binding; conditions: in words
# T2 sequence (P10827 1-410 isoform P10827-2): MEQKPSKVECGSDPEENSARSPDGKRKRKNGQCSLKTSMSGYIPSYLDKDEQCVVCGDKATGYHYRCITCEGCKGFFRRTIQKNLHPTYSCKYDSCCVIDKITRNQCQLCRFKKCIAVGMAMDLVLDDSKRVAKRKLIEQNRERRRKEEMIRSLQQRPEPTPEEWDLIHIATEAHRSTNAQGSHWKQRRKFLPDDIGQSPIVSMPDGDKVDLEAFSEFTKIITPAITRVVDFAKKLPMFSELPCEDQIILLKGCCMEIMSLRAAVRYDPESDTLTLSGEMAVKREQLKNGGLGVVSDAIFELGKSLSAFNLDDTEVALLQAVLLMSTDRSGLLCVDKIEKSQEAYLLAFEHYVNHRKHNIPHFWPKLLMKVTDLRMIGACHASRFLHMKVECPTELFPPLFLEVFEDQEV
# [2] = biological target: T3, vitamin D receptor (VDR) / SRC2-3 interaction (Homo sapiens, UniProt P11473); assay: FP competition assay, VDR-SRC2-3 interaction; type: binding
# T3 sequence (P11473 1-427): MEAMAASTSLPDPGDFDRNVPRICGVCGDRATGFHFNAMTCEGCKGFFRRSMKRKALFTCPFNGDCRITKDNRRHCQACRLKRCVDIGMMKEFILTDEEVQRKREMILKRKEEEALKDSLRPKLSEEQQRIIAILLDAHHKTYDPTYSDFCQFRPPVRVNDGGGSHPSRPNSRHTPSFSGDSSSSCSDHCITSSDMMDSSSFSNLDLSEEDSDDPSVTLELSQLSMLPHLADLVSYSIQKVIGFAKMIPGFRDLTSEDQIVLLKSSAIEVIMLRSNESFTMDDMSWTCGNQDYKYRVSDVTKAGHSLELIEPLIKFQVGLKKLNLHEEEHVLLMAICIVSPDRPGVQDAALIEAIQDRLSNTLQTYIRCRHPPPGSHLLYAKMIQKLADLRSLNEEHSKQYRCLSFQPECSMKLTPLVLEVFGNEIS
# In short: as §1
# [3] = test system: PEPCK gene transcription (TR-responsive) in HepG2 cells; assay: RT-PCR of T3-induced PEPCK transcription in HepG2 cells; type: cell-based; conditions: HepG2, co-treated with T3 (100 nM) and compound (1 μM and 100 nM), 24 h
# In short: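 HepG2 cells were co-treated for 24 h with T3 (100 nM) and test compound at 1 μM or 100 nM. Controls were a T3 ligand antagonist and a known coactivator antagonist. mRNA was isolated and converted to cDNA, and diluted cDNA was used for real-time PCR of PEPCK. Fold induction was calculated by the ΔΔCt method, with two independent experiments in triplicate and standard errors.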
EC50 [1],SMILES,also measured
> 60 µM,"CCCN(C(=O)CN(C)C(=O)c1ccc(S(C)(=O)=O)c([N+](=O)[O-])c1)c1ccccc1 [{4,12}]",–
> 60 µM,"CN(CC(=O)N(Cc1ccccc1)Cc1ccccc1)C(=O)c1ccc(S(C)(=O)=O)c([N+](=O)[O-])c1 [{4, 18}]",–
11 µM,"CS(=O)(=O)c1ccc(C(=O)NCCCC(=O)NC23CC4CC(CC(C4)C2)C3)cc1[N+](=O)[O-] [3{3,1}]",–
> 60 µM,"CN(CC(=O)NC12CC3CC(CC(C3)C1)C2)C(=O)c1ccc(S(C)(=O)=O)c([N+](=O)[O-])c1 [3{4,1}]",–

# Further lines, the compound ahead of its results:
SMILES,EC50 [1],also measured
"CS(=O)(=O)c1ccc(C(=O)NCC(=O)NC23CC4CC(CC(C4)C2)C3)cc1[N+](=O)[O-] [3{1,1}]",16 µM,–
"CS(=O)(=O)c1ccc(C(=O)NCC(=O)N(Cc2ccccc2)c2ccccc2)cc1[N+](=O)[O-] [3{1,13}]",–,TRα-COA antagonism compared with TRβ (TRα / SRC2-2 interaction): slightly more potency against TRα
"CCCN(C(=O)CNC(=O)c1ccc(S(C)(=O)=O)c([N+](=O)[O-])c1)c1ccccc1 [3{1,12}]",6.6 µM,–
"CN(C(=O)CNC(=O)c1ccc(S(C)(=O)=O)c([N+](=O)[O-])c1)c1ccccc1 [3{1, 11}]",5.8 µM,–
"CS(=O)(=O)c1ccc(C(=O)NCCCC(=O)N2CCN(c3ccc(C(F)(F)F)cc3)CC2)cc1[N+](=O)[O-] [3{3,24}]",–,"EC50 [2]: 7 µM; Activity against TR-SRC interaction ([1]; FP assay, in words): inactive"
"CS(=O)(=O)c1ccc(C(=O)NCC(=O)N(Cc2ccccc2)Cc2ccccc2)cc1[N+](=O)[O-] [3{1,18}]",3.6 µM,"Transcription of the PEPCK gene [3]: inhibited by the MSNBA 3{1,18} in dose-dependent manner; TRα-COA antagonism compared with TRβ (TRα / SRC2-2 interaction): slightly more potency against TRα"
